In the library only some 1.5% were active in any assay of this set; here they are far more common.
MT stabilize HCS = microtubule stabilizers in HeLa cells; HeLa tubulin immunostaining HCS, 24 h; share of cells brighter than vehicle mean+2SD; % tubulin-high responders, % at 10 µM; hit rate 0.83% among 200,000;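 active means plate Z-score above 3 for both tubulin-high and condensed-nucleus cell shares, with cell loss under 80%, at 10 µM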;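 further: anti alpha tubulin signal scored within the nucleus-defined area of each cell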
bCat nuc transl = modulators of beta-catenin nuclear translocation; HeLa beta-catenin nuclear translocation, immunofluorescence imaging; nuclear translocation activity, % at 5 µM; hit rate 0.3% among 190,000;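 active means nuclear translocation activity above 50% at 5 µM, with a well cell count of 50 or more; inconclusive means wells under 50 cells across six images, flagged as toxic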;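 further: per-cell ratio of nuclear to cytoplasmic median beta-catenin stain intensity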
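Signal – beta-catenin immunofluorescence imaging with DAPI · Test system – human HeLa cell line · Dosing – 5 µM primary single dose, 0.1% DMSO, 0.02–20 µM confirmation series · Measure – % activation, nuclear-to-cytoplasmic median beta-catenin signal ratio per cell · Incubation – 24 h compound exposure at 37°C, 5% CO2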
Dynein transport = blocks dynein driven cargo transport along microtubules | 3617.4 mouse cells, GR-EGFP nuclear translocation imaging; test concentration mostly 20 µM; stimulated with dexamethasone, 1 µM; active compounds read low | z-score, hits read low | hit rate 0.47% among 220,000 | AID 1381;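 active means plate z-score of nuclear minus cytoplasmic receptor signal below a set negative limit, without overly bright fluorescence or cell loss, cut at about -3.5 in these data, passing the limit was not always enough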;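 further: z-score of nuclear minus cytoplasmic ring GR-EGFP intensity difference per well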
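Buffer or medium: tet-free medium with charcoal-stripped serum / Also added: dexamethasone agonist, 1.0 µM final, for 30 min / Timing: induction 48 h, compound 1 h, agonist 30 min / Measured by: high-content fluorescence imaging after fixation / Read-out: nuclear-to-cytoplasmic GR-EGFP distribution per well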
Rad51 HR inh = Rad51 (human) homologous recombination inhibition; hRad51 DNA strand exchange, fluorescence dequenching; Q06609; inhibition, % at 10 µM; hit rate 0.085% among 200,000;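 active means inhibition above 40% at the single screening dose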
Target sequence (Q06609 whole entry, looked up): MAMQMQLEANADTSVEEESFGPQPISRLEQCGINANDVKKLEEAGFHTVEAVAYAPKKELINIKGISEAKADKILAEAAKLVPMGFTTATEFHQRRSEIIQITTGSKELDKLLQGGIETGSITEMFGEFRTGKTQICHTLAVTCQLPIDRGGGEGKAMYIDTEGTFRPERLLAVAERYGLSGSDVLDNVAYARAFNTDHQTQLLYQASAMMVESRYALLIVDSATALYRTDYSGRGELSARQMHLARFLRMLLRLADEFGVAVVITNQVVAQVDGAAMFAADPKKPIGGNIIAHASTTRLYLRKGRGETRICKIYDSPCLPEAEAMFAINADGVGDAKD
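System: hRad51 filaments on single-stranded DNA; reagent: Fluorescein- and BHQ1-tagged 47-mer duplex; compound dosing: one concentration, 10 µM final; timing: filaments 15 min 37 °C, then compound 30 min; measured by: fluorescein emission 520 nm, excitation 485 nm; benchmarks: per-plate controls and blanks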
TbHK1 inh = T. brucei hexokinase 1 inhibition; recombinant TbHK1, G6PDH-coupled NADH A340; inhibition, % at 10 µM; hit rate 0.11% among 220,000;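 active means inhibition of 50% or more in the single-dose primary screen; inactive means inhibition below 50%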
Hits are given with their value; 0 = inactive; ? = inconclusive; - = no result given.

SMILES	MT stabilize HCS	bCat nuc transl	Dynein transport	Rad51 HR inh	TbHK1 inh
CCOc1ccccc1/C=C(/NC(=O)c1ccccc1)C(=O)NCC(=O)O	0	0	0	0	0
Cc1c(Cc2ccccc2)sc(NC(=O)/C=C/c2cccc3ccccc23)c1C(N)=O	18	0	0	0	0
CCOC(=O)c1c(C)c(C(=O)Nc2cc(F)ccc2F)c(C)n1C	13	0	0	0	0
COC(=O)c1ccc(Oc2cc(C)nc(SC)n2)cc1	51	0	0	0	0
COc1ccc(/C=N/NC(=O)c2ccc(N)cc2)cc1Cn1cc([N+](=O)[O-])cn1	12	0	0	0	0
Cc1cc(NC(=O)CSc2nc(C3CC3)nc3sc(C)c(C)c23)no1	34	267	0	0	0
Cc1cccc(N2CCN(C(=O)c3cn(C)c(=O)c4c3c3ccccc3n4C)CC2)c1C	0	0	0	-	0
Cc1onc(-c2c(Cl)cccc2Cl)c1C(=O)N1CCN(c2ccccc2)CC1	21.1	0	0	0	0
Cc1ccc2[nH]c(=O)c(CN(CCCN3CCOCC3)C(=O)NC3CCCCC3)cc2c1	0	0	0	0	0
COc1cc(C(=O)OCn2nnc3ccccc3c2=O)cc(OC)c1OC	0	83	0	0	0
O=C(NCc1ccco1)c1cccc(C(F)(F)F)c1	0	0	0	0	0
O=C1c2ccccc2C(=O)C12OC2c1ccc(Cl)cc1Cl (stereo unspecified)	0	0	-4.6	0	0
O=C(Nc1nc2ccc(C(=O)N3CCCCC3)cc2s1)C1CCCCC1	16	0	0	0	0
O=C(CSCc1ccccc1)Nc1ccc(Cl)cn1	0	0	0	0	0
Cc1occc1C(=O)NNC(=O)c1cccc(F)c1	0	0	0	0	0
CCOC(=O)c1oc2ccc(S(=O)(=O)n3nc(-c4ccc(Cl)cc4)cc3N)cc2c1C	17	0	0	0	0
CCOc1ccccc1C(=O)N1CCN(c2cccc(Cl)c2)CC1	15	69	0	0	0
COc1ccc(/C(N)=N/OC(=O)Oc2ccccc2)cc1OC	0	0	0	0	0
O=S(=O)(Nc1c(S(=O)(=O)c2ccccc2)c2nc3ccccc3nc2n1C1CCCCC1)c1ccccc1	0	-	0	0	0
CCn1cc(C(=O)O)c(=O)c2cc(OC)ccc21	0	0	0	0	0
COc1cc(NS(=O)(=O)c2ccc(OC)c(C)c2C)c(OC)cc1Cl	39	81	0	0	0
CC(C)c1ccc(NC(=O)COc2ccc(F)cc2C(=O)c2cnn(-c3ccccc3)c2)cc1	20	-	0	0	0
CCOC(=O)C1=C(C)NC(C)=C(C(=O)OC)C1c1cccc([N+](=O)[O-])c1 (stereo unspecified)	0	0	0	0	0
Cc1ccc(NC(=O)Cn2nnc(-c3ccccc3NC(=O)c3cccs3)n2)cc1	21	58	0	0	0
COC(=O)c1cc2n(n1)CCN(Cc1ccc(F)cc1)C2=O	0	0	0	46	0
SMILES	MT stabilize HCS	bCat nuc transl	Dynein transport	Rad51 HR inh	TbHK1 inh
Cc1ncc([N+](=O)[O-])n1CC(=O)NC1CCCCC1	0	0	0	0	0
COC(=O)C1=C(N)Oc2cc(N(C)C)ccc2C1c1ccccc1OC (stereo unspecified)	27	0	0	0	0
O=C(/C=C/c1ccco1)NC(=S)Nc1cccc(-c2nc3ccccc3o2)c1	28	54	0	0	0
CCN(CC)S(=O)(=O)c1ccc2c(c1)nc(SC(C)C(N)=O)n2-c1ccc(OC)cc1 (stereo unspecified)	0	-	0	63	0
CCN(CC)CCNC1=NCCn2c1cc1cc(OC)ccc12	0	-	0	0	0
CCCOC(=O)c1cc(-c2ccc(/C=C3/C(=O)N(C)C(=O)C(C#N)=C3C)o2)ccc1Cl	0	-	-3.7	-	0
CC(=O)Nc1ccc(NC(=O)C2CCCN2S(=O)(=O)c2cccc3nsnc23)cc1 (stereo unspecified)	0	0	0	0	0
CCCc1nn(C)c(C(=O)Nc2ccc(CC)cc2)c1Cl	0	0	0	0	0
COC(=O)COc1cccc2c(=O)n(CC(=O)N3CCCCC3)ccc12	-	0	0	0	0
O=C1N/C(=C/c2ccc(N3CCOCC3)o2)C(=O)N1c1ccccc1	0	0	-6.2	0	0
O=C(CC(c1ccccc1)c1ccccc1)Nc1ccc(Cl)cn1	53.0	0	0	0	0
CCN1/C(=C/c2ccc3cc(C)ccc3[n+]2CC)Sc2cc(C)c(C)cc21	0	0	0	0	0
O=S1(=O)C=C(Sc2nnc(-c3ccccc3)o2)c2ccccc21	0	0	-4.1	-	0
Nc1[nH]n(-c2ccccc2)c(=O)c1N=Nc1ccc2c(c1)OCO2	-	0	0	0	0
Cc1nn(-c2cccc(C(F)(F)F)c2)c(Cl)c1/C=N/Nc1cccc(C(=O)O)c1	0	0	0	0	0
O=c1[nH]c(Cc2ccccc2)nc2scc(-c3ccccc3)c12	0	-	0	0	0
Cc1cc(O)c(C=O)c2c1C(=O)Oc1c(CO)c(O)c3c(c1O2)C(O)OC3=O (stereo unspecified)	0	0	0	65.9	0
COc1ccc(/C=N/NC(=O)CCSc2nc3ccccc3s2)cc1	29	131	0	0	0
COc1ccc(/C=N/n2cnnc2)cc1Cn1nc(C)c([N+](=O)[O-])c1C	0	0	0	0	0
O=c1[nH]nc(Cc2ccc3ccccc3n2)c2ccccc12	0	0	0	0	0
O=C(CC1CS(=O)(=O)CC1CC(=O)Nc1ccc2c(c1)OCCO2)Nc1ccc2c(c1)OCCO2 (stereo unspecified)	0	0	0	0	0
Cc1ccc(C(=O)n2c3ccccc3c3ccccc32)cc1	44	96	0	0	0
O=C(O)CC(C(=O)Nc1ccc(Cl)c(Cl)c1)C1CCCO1 (stereo unspecified)	0	0	0	0	0
CCN(CCCNC(=O)C1c2ccccc2C(=O)N(CCOC)C1c1ccc(F)cc1)Cc1ccccc1 (stereo unspecified)	0	0	0	0	0
O=C(c1ccco1)N1CCN(C(=O)c2cnn3c2NC(c2cccs2)CC3C(F)(F)F)CC1 (stereo unspecified)	0	-	0	0	0
SMILES	MT stabilize HCS	bCat nuc transl	Dynein transport	Rad51 HR inh	TbHK1 inh
C=CCCC1(C)C(=O)N(c2ccccc2)c2ccccc21 (stereo unspecified)	19	-	0	0	0
Cn1c(SCC(=O)N(C2CCCCC2)C2CCCCC2)nnc1-c1cccs1	28	-	0	0	0
COc1ccccc1N1CCN(C(=O)C2c3ccccc3Oc3ccccc32)CC1	26	95	0	0	0
COc1ccc(N(C(=O)c2ccco2)C(C(=O)NC2CCCCC2)c2cccs2)cc1OC (stereo unspecified)	0	0	0	0	0
CC(NC(=O)/C(=C/c1ccc(OC(F)F)cc1)c1ccccc1)c1ccccc1 (stereo unspecified)	0	0	0	0	0
COc1ccc(/C=C/C(=O)c2ccc(C)c([N+](=O)[O-])c2)cc1O	0	0	0	0	0
COc1ccc(C2C(C#N)=C(N)Oc3c2ccc2cccnc32)cc1OC (stereo unspecified)	16.2	60.9	0	0	0
COc1cccc2c1C(=O)c1c(O)c3c(c(O)c1C2=O)C[C@@](O)(C(C)=O)C[C@@H]3O[C@H]1C[C@H](N)[C@H](O)[C@H](C)O1	0	?	0	-	0
COc1ccc(/C=N/NC(=O)c2cccc(O)c2)cc1Cn1nc(C)c([N+](=O)[O-])c1C	19	0	0	-	0
Cc1ccc(C)c2nc(Cl)c(C3NC(=O)c4ccccc4N3)cc12 (stereo unspecified)	16	0	0	0	0
O=C1CC(C(=O)N(c2cccc(F)c2)C(C(=O)NC2CCCC2)c2ccccn2)CS1 (stereo unspecified)	0	0	0	0	0

Bioassay records as filed in PubChem.
